Our source for the yeast fitness values is the RNAGym collection of RNA variant scans (doi:10.1126/science.aae0568).

To fix the notation:
B1: tRNA (parent)
chain: GUUCCGUUGGCGUAAUGGUAACGCGUCUCCCUCCUAAGGAGAAGACUGCGGGUUCGAGUCCCGUACGGAACG

This sample holds only a part of the variants without activity.

The variants in the data set derive from B1. Briefly: yeast fitness relative to wild type (ratio to wild type); higher = fitter; tRNA-Arg(CCU), competitive growth, 37 C, YPD. In outline: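 Variants of the tRNA-Arg(CCU) gene, chemically synthesised with a 3% per-site mutation rate at 69 sites, were placed at the native genomic locus in Saccharomyces cerevisiae. The pooled strains were competed in YPD at 37°C for 24 hours in six parallel replicates. Gene amplicons from the start population and from each end population were read by 100-nucleotide paired-end sequencing. Darwinian fitness relative to wild type came from changes in genotype frequencies; genotypes needed ≥ 100 starting reads, and estimates < 0.5 were set to 0.5.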
Consider A20C C29A G51C, for which the yeast fitness is at most 0.5.

Consider A45C U54C, for which the yeast fitness is 0.69.

Consider G39A C55U C61A, for which the yeast fitness is at most 0.5.

Turning to G9A A14U C34G A37C, the yeast fitness is at most 0.5.

With U2A C22G, the yeast fitness amounted to 0.888.

Regarding C4U U7G A14U, the yeast fitness is at most 0.5.

Regarding U2C A15C A20C A65U, the yeast fitness amounted to 0.52.

Take C11U C29A A57U C62U A70U: the yeast fitness is at most 0.5.

Consider G6C U8C A43U U59C, for which the yeast fitness was at most 0.5.

Take U32C A40C G51A C61U A69C: the yeast fitness was at most 0.5.

As for G9A A37C G67C, the yeast fitness was at most 0.5.

As to A40C A69U, the yeast fitness was 0.843.

Turning to U16A A20C C22U C33U A42G, the yeast fitness was at most 0.5.

Take U28C A43U G48C C60G: the yeast fitness was at most 0.5.

In the case of C4A A20U C34A G63C G67C A69U, the yeast fitness is at most 0.5.

As for C29U A40G U47A, the yeast fitness is 0.582.

On to U16A C46A, for which the yeast fitness was found to be 0.92.

In the case of G44C C46G C55U G63A, the yeast fitness was at most 0.5.

For the variant A15G C24G C29U C34G U35C C49U C62U, the yeast fitness is at most 0.5.

Take U7C A65U: the yeast fitness amounted to 0.849.

For C22U C55G A70C, the yeast fitness turned out to be 0.558.

As to C5A A20G U26A A40G G58C G67U, the yeast fitness was at most 0.5.

As for C29U C30G, the yeast fitness was 0.716.

In the case of A43G G44A C46A, the yeast fitness turned out to be 0.976.

Take C24A G39A C60A: the yeast fitness was at most 0.5.

Regarding G17A C27G A36C U54A, the yeast fitness is 0.555.

Regarding C11A C27A G67A, the yeast fitness was 0.626.

In the case of U8C U32A A40U G41C C46A G52A, the yeast fitness is at most 0.5.

Regarding U3A C33G C34G U35A G44A, the yeast fitness was found to be 0.556.

With G10C A40U, the yeast fitness was found to be 0.635.

In the case of U3G A36U, the yeast fitness was found to be 0.598.

Take A43C C60G: the yeast fitness was determined as 0.953.

For G12A G44A, the yeast fitness is 0.935.

Take U2G A40U C55U: the yeast fitness was at most 0.5.

Take U2C G9A C24G C30U C62U: the yeast fitness was at most 0.5.

Turning to C5U C34U A42U, the yeast fitness amounted to 0.529.

In the case of C31A G56A, the yeast fitness was 0.805.

For U3C A37C C49U, the yeast fitness is 0.681.

A15C G48A A57G C61A: the yeast fitness was at most 0.5.

On to G10A U19A A40C A42C, for which the yeast fitness stood at 0.541.

In the case of U3A G6C C55U G63A, the yeast fitness was at most 0.5.

As to A14U C29G C34G, the yeast fitness was at most 0.5.

Take C5G C27G C61U: the yeast fitness was at most 0.5.

With U13G C62U, the yeast fitness came to 0.92.

Regarding C5U G25A, the yeast fitness is 0.891.

In the case of G52A A57U, the yeast fitness was determined as 0.516.

For the variant G52C U64A, the yeast fitness turned out to be 0.573.

On to U2A A37G, for which the yeast fitness worked out at 0.659.

Turning to C22U A45G G56C, the yeast fitness turned out to be 0.602.

As for C34U C55U G67C, the yeast fitness came out at 0.558.

C24U C34G A45U G68C: the yeast fitness was at most 0.5.

For the variant G12C C33G G44C, the yeast fitness stood at 0.572.

Turning to G9A C55U A70G, the yeast fitness was 0.536.

In the case of C49G C60A, the yeast fitness was determined as 0.696.

As to U2A A21U U54A G56C, the yeast fitness came to 0.646.

On to A14U A20C C22U C24U C49G U53A G56C, for which the yeast fitness worked out at 0.547.

On to G23C C27G U35G C62A, for which the yeast fitness was found to be 0.59.

As to U2A U32C U53C, the yeast fitness was at most 0.5.

In the case of G23C A40G, the yeast fitness is 0.639.

Take U16A C30G G44C C61A: the yeast fitness is at most 0.5.

For the variant G23A C29U C30A C46G, the yeast fitness is at most 0.5.

Turning to A21G C66A, the yeast fitness worked out at 0.701.

For the variant U3C A14C A45C, the yeast fitness was at most 0.5.

U53A C62U: the yeast fitness came to 0.827.

As to C27G G48C A57U, the yeast fitness was at most 0.5.

In the case of U3A C24G C29U A36G A43U, the yeast fitness was at most 0.5.

As to C5G U26C A69C, the yeast fitness is 0.617.

As to C5U U35C U54C C55A, the yeast fitness was at most 0.5.

As for C29U G52A, the yeast fitness is 0.728.

For G9A C33G C49A A69U, the yeast fitness is at most 0.5.

Turning to U19A A70G, the yeast fitness stood at 0.913.

As to A36C G44A A70C, the yeast fitness was at most 0.5.

With G9A C27G C33G C55G A57C, the yeast fitness was at most 0.5.

With A20C C46U G50A G67C A70U, the yeast fitness was at most 0.5.

As for U3C A21G C33G C34G, the yeast fitness is at most 0.5.

Regarding C22U C24U A36C A45G G56C, the yeast fitness is at most 0.5.

On to C4U C31U G52C C61A, for which the yeast fitness was at most 0.5.

Take C33G A43C C62A G67C: the yeast fitness was determined as 0.743.

On to A40U A42C C55U C62U, for which the yeast fitness is at most 0.5.

For C5A U8C G52A G58C, the yeast fitness is at most 0.5.

As for A20U A21C C27A G68A, the yeast fitness was at most 0.5.

For C27G C33G, the yeast fitness came out at 0.524.

In the case of U16A G23C C29U C31G U47A, the yeast fitness is at most 0.5.

On to C24U C29G C60U C66U, for which the yeast fitness is at most 0.5.

In the case of U26G C34U A40G G51A, the yeast fitness was at most 0.5.

For A42U G44C, the yeast fitness amounted to 0.842.

Take C11A U13A C29A G48A C66U: the yeast fitness was at most 0.5.

Turning to G18C G41C G44C C55A, the yeast fitness is at most 0.5.

For the variant C4U A37G A45U, the yeast fitness is 0.707.

With C4A G25C C29G G41A C49U A65G C66U, the yeast fitness was at most 0.5.

Consider C4A C24G G44C, for which the yeast fitness is at most 0.5.

Turning to A43G C55G, the yeast fitness is 0.684.

Take C24A G44C U59A: the yeast fitness was at most 0.5.

Take G12C G17A C46G C49U: the yeast fitness was at most 0.5.

As to C11U A42U A43G C61A, the yeast fitness was at most 0.5.

On to A14U G58A, for which the yeast fitness stood at 0.629.

As for G23A C33G U54A G56C, the yeast fitness was at most 0.5.

With C5A A21G A65U, the yeast fitness worked out at 0.655.

In the case of C31U U32C C34U A57C, the yeast fitness is at most 0.5.

As to U32C C34G A42C, the yeast fitness is at most 0.5.

Turning to A14U C29U C55U, the yeast fitness was at most 0.5.

Turning to C5U C29U A45U, the yeast fitness turned out to be 0.924.

Take C22U A70U: the yeast fitness amounted to 0.842.

As for C4A C22U C24A C29A A36C G52A U53A, the yeast fitness was at most 0.5.

Regarding C4G A43G G51C, the yeast fitness is at most 0.5.

Consider U32C C60U, for which the yeast fitness was found to be 0.642.

For the variant C11U G12A A15C C31A G51A C66U, the yeast fitness is 0.594.

Take C4G C11A C30G C61G: the yeast fitness is at most 0.5.

For C33U A43C C46G, the yeast fitness was at most 0.5.

As to C5U A14G C22A, the yeast fitness was at most 0.5.

With G12A C31G G48C C66G, the yeast fitness is at most 0.5.

For the variant C4G A36C, the yeast fitness is 0.745.

Consider C27U C46G A65G, for which the yeast fitness came to 0.725.

Take C31G A65U A70G: the yeast fitness was determined as 0.589.

As to U3G C30A, the yeast fitness is 0.868.

For the variant C4A A57C C61G, the yeast fitness was at most 0.5.

As for C22U U28A A37U C61U, the yeast fitness amounted to 0.552.

For the variant G17C A42C C60A, the yeast fitness was at most 0.5.

For the variant A21C C66U, the yeast fitness was 0.757.

As to U8C A21G, the yeast fitness stood at 1.03.

As to G10A U59C G68C, the yeast fitness was at most 0.5.

For C5G G25C G56A, the yeast fitness worked out at 0.62.

As to U7A A21G, the yeast fitness is 0.738.

In the case of C4U G12C G51A A65C, the yeast fitness was at most 0.5.

G10C A45U G48A C55A: the yeast fitness was at most 0.5.

With C11U C31G A57U, the yeast fitness worked out at 0.533.

Take G6A C24U U47C: the yeast fitness is 0.751.

Take C5U G9C A36U C60G: the yeast fitness is at most 0.5.

As for C34G A43U C49A, the yeast fitness was 0.737.

With C33U A42C C55G G68C, the yeast fitness was at most 0.5.

With A15U G56U, the yeast fitness came to 0.657.

For the variant C24U A42U G52A, the yeast fitness is 0.563.

As for A40G A45U G56A, the yeast fitness turned out to be 0.601.

G6C A20C C66G A70U: the yeast fitness was 0.577.

With U13A C29U A42U, the yeast fitness stood at 0.568.

Consider C4A G50A A70G, for which the yeast fitness came to 0.57.

Consider U2C U13C G44C G58A, for which the yeast fitness was determined as 0.59.

As for A45G A57G G63A, the yeast fitness was at most 0.5.

In the case of C24G C49G, the yeast fitness amounted to 0.544.

Take C4A C30G A40U C49U: the yeast fitness is at most 0.5.

As to G17A U35A G44A G50A, the yeast fitness was at most 0.5.

With U2C A15U U16C G23C, the yeast fitness was at most 0.5.

Take A21U C22U C55U: the yeast fitness was at most 0.5.

Regarding C11G A15G, the yeast fitness worked out at 0.596.

As to A14U C29G C55G A69G A70G, the yeast fitness is at most 0.5.

On to U16G A42G, for which the yeast fitness was 0.78.

Take U8A C29U C30G: the yeast fitness was at most 0.5.

Turning to G10C U13C U53C, the yeast fitness worked out at 0.512.

As to U32C A37G, the yeast fitness was found to be 0.819.

Take U2A C22A C49G: the yeast fitness is at most 0.5.

In the case of U2A A21U, the yeast fitness came to 0.686.

For the variant C11U A15C G44C C46A, the yeast fitness is at most 0.5.

As for G10A G17A U35G A36G A40C A57C C62A, the yeast fitness was at most 0.5.

Consider C4A C22U A70C, for which the yeast fitness was 0.663.

On to C5A C11G A21U U28C, for which the yeast fitness was at most 0.5.

On to U16C A45C C60G, for which the yeast fitness was at most 0.5.

Consider A14C G58C G67A, for which the yeast fitness was at most 0.5.

Turning to A14C U47A, the yeast fitness came out at 0.701.

Turning to A15C U54C C66G, the yeast fitness is at most 0.5.

Turning to A21U C27A, the yeast fitness came to 0.583.

As to C5G G12A A14G C30G A45G G52A, the yeast fitness is at most 0.5.

Turning to C30G A42U C61A, the yeast fitness came out at 0.639.

Take C4G U7C C22U U35G C61A: the yeast fitness was at most 0.5.

With A21G C24U G44C, the yeast fitness worked out at 0.583.

Turning to U2C C11G C46A A70C, the yeast fitness is at most 0.5.

Take C24U C31A C33A C34U C46A: the yeast fitness was at most 0.5.

In the case of C55G C62U, the yeast fitness came to 0.626.
